# Assay results as given in ChEMBL document CHEMBL4145654, “Structure-Based Discovery of CF53 as a Potent and Orally Bioavailable Bromodomain and Extra-Terminal (BET) Bromodomain Inhibitor” (J Med Chem, 2018).
# Tests used:
# MOLM-13 = assay: Growth inhibition of human MOLM13 cells after 4 days by WST-8 assay; assay type: functional, cell-based; details: MOLM-13, 96 h
# In short: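 Leukemia cells, used within 3 months of thaw, were seeded at 10 000 cells/well and exposed to serially diluted compound in culture medium for 4 days. WST-8 reagent was added at 10% (v/v) final for 1−3 h, and absorbance was read at 450 nm. Readings were normalized to DMSO-treated cells, and the IC50 was fitted by nonlinear regression.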
# [1] = target: Bromodomain-containing protein 4 (Homo sapiens, UniProt O60885); assay: Inhibition of FAM-labeled ZBA248 binding to recombinant human BRD4 bromodomain 1 (44 to 168 residues) expressed in Rosetta2 Escherichia coli DE3 cells after 30 mins by fluorescence polarization assay
# In short: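 Recombinant human BRD4 BD1 (residues 44−168) in a fluorescence polarization competitive binding assay, run as described in earlier work.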
# MDA-MB-231 [2] = assay: Growth inhibition of human MDA-MB-231 cells after 4 days by WST-8 assay; assay type: functional, cell-based; details: MDA-MB-231, 96 h
# In short: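 Cells used within 3 months of thaw. Breast cancer cells seeded at 3000 cells/well, then serially diluted compound added, cultured 4 days. Growth read by WST-8 (10% v/v final, 1−3 h, 450 nm). Readings normalized to DMSO-treated cells. IC50 by nonlinear regression.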
# [3] = Plasma concentration in SCID mouse xenografted with human MDA-MB-231 cells at 50 mg/kg administered via oral gavage measured after 6 hrs; assay type: ADME, organism-based
# In short: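 SCID mice carrying MDA-MB-231 tumors dosed orally at 50 mg/kg. Plasma drug level determined by LC-MS/MS (positive-ion MRM, C18 column, formic acid/acetonitrile gradient). Value is the mean from two mice per time point.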
# [4] = Plasma concentration in SCID mouse xenografted with human MDA-MB-231 cells at 50 mg/kg administered via oral gavage measured after 1 hr; assay type: ADME, organism-based
# In short: (§1)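 Limited PK in SCID mice bearing MDA-MB-231 tumors, 50 mg/kg given by oral gavage. Plasma and tumor tissue drug levels measured at two time points per compound. Values are the mean of two mice/tumors per time point.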
# [5] = Drug uptake in tumor of SCID mouse xenografted with human MDA-MB-231 cells at 50 mg/kg administered via oral gavage measured after 1 hr; assay type: ADME, organism-based, Neoplasm; details: read-out: Drug uptake; in short: as §1
# [6] = Drug uptake in tumor of SCID mouse xenografted with human MDA-MB-231 cells at 50 mg/kg administered via oral gavage measured after 6 hrs; assay type: ADME, organism-based, Neoplasm; details: read-out: Drug uptake; in short: as §1
# [7] = Plasma concentration in SCID mouse xenografted with human MDA-MB-231 cells at 50 mg/kg administered via oral gavage measured after 0.5 hrs; assay type: ADME, organism-based; in short: as §1
# [8] = Drug uptake in tumor of SCID mouse xenografted with human MDA-MB-231 cells at 50 mg/kg administered via oral gavage measured after 0.5 hrs; assay type: ADME, organism-based, Neoplasm; details: read-out: Drug uptake; in short: as §1
# MDA-MB-231 [9] = assay: Antitumor activity against human MDA-MB-231 cells xenografted in SCID mouse assessed as tumor growth inhibition at 50 mg/kg administered via oral gavage measured on day 44; assay type: functional; details: MDA-MB-231, po, 1056 h, read-out: TGI
# In short: (§2)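 Each SCID mouse received a single dorsal subcutaneous tumor of 5 × 10⁶ RS4;11 or MDA-MB-231 cells in 50% Matrigel. At about 100 mm3, mice were randomised to treatment or vehicle control groups. Dosing was by oral gavage at the stated schedules. Tumor volume was L × W²/2, and body weight was tracked. TGI versus vehicle at end of treatment was tested by unpaired two-tailed t-test.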
# RS4-11 = assay: Antitumor activity against human RS4:11 cells xenografted in SCID mouse assessed as tumor growth inhibition at 50 mg/kg administered via oral gavage measured on day 35; assay type: functional; details: RS4-11, po, 840 h, read-out: TGI; in short: as §2
IC50 (MOLM-13) [nM],IC50 [1] [nM],Ki [1] [nM],IC50 (MDA-MB-231 [2]) [nM],Compound,other results
201,51.7,15.8,319,COc1cc2c(cc1-c1c(C)noc1C)[nH]c1nc(C)nc(Nc3c(C)c(C4CC4)nn3C)c12,–
–,87.6,28.4,–,COc1cc2c(cc1-c1c(C)noc1C)[nH]c1nc(C)nc(Nc3nn(C)c4cc(F)ccc34)c12,–
5,–,0.5,29.6,COc1cc2c(cc1-c1c(C)noc1C)[nH]c1nc(C)nc(Nc3cc(C)nn3C(C)C)c12,–
56,15.8,3.1,156,COc1cc2c(cc1-c1c(C)noc1C)[nH]c1nc(C)nc(Nc3cc(C(F)(F)F)nn3C)c12,–
–,20.8,4.9,–,COc1cc2c(cc1-c1c(C)noc1C)[nH]c1nc(C)nc(Nc3nn(C)c4ncccc34)c12,–
–,9.1,0.7,–,COc1cc2c(cc1-c1c(C)noc1C)[nH]c1nc(C)nc(Nc3nn(C)c4ccccc34)c12,–
11.7,–,< 1,26,COc1cc2c(cc1-c1c(C)noc1C)[nH]c1nc(C)nc(Nc3cc(C(C)C)nn3C)c12,concentration at 6 h [3]: 1870 ng/mL; concentration at 1 h [4]: 6240 ng/mL; concentration at 1 h [5]: 736 ng/g; concentration at 6 h [6]: 166 ng/g
75,13.8,2.4,164,COc1cc2c(cc1-c1c(C)noc1C)[nH]c1nc(C)nc(Nc3cc(C(C)(C)C(F)(F)F)nn3C)c12,–
10.3,9.4,0.8,55.1,COc1cc2c(cc1-c1c(C)noc1C)[nH]c1nc(C)nc(Nc3cc(C)nn3C)c12,–
–,95.2,31,–,COc1cc2c(cc1-c1c(C)noc1C)[nH]c1nc(C)nc(Nc3nn(C)c4c(F)cccc34)c12,–
–,228,77.9,–,COc1cc2c(cc1-c1c(C)noc1C)[nH]c1nc(C)nc(Nc3nn(C)c4ccncc34)c12,–
17.7,4,< 1,25,COc1cc2c(cc1-c1c(C)noc1C)[nH]c1nc(C)nc(Nc3cc(C)nn3C3CCCC3)c12,–
5,5.5,< 1,67,COc1cc2c(cc1-c1c(C)noc1C)[nH]c1nc(C)nc(Nc3c4c(nn3C)CCC4)c12,concentration at 6 h [3]: 1580 ng/mL; concentration at 1 h [4]: 4880 ng/mL; concentration at 1 h [5]: 1510 ng/g; concentration at 6 h [6]: 600 ng/g
38.8,14.3,2.6,26,COc1cc2c(cc1-c1c(C)noc1C)[nH]c1nc(C)nc(Nc3cc(C)nn3C3CCC3)c12,–
–,229,78,–,COc1cc2c(cc1-c1c(C)noc1C)[nH]c1nc(C)nc(Nc3nn(C)c4cccnc34)c12,–
41.9,–,< 1,58.3,COc1cc2c(cc1-c1c(C)noc1C)[nH]c1nc(C)nc(Nc3nn(C)c4c3CCCC4)c12,–
–,–,16.7,–,COc1cc2c(cc1-c1c(C)noc1C)[nH]c1nc(C)nc(Nc3nn(C)c4ccc(F)cc34)c12,–
30.7,24.9,6.3,81.1,COc1cc2c(cc1-c1c(C)noc1C)[nH]c1nc(C)nc(Nc3cc(C)n(C)n3)c12,–
–,–,21.5,–,COc1cc2c(cc1-c1c(C)noc1C)[nH]c1nc(C)nc(Nc3nn(C)c4cccc(F)c34)c12,–
10.6,4.4,< 1,13.9,COc1cc2c(cc1-c1c(C)noc1C)[nH]c1nc(C)nc(Nc3cc(C)nn3C(C)(C)C)c12,concentration at 0.5 h [7]: 3680 ng/mL; concentration at 6 h [3]: 127 ng/mL; concentration at 0.5 h [8]: 5230 ng/g; concentration at 6 h [6]: 621 ng/g
26.6,12.8,2,63.2,COc1cc2c(cc1-c1c(C)noc1C)[nH]c1nc(C)nc(Nc3cc(C4CCC4)nn3C)c12,–
–,11.8,1.7,–,COc1cc2c(cc1-c1c(C)noc1C)[nH]c1nc(C)nc(Nc3n[nH]c4ccccc34)c12,–
15.4,16.8,3.4,26.3,CCn1nc(C)cc1Nc1nc(C)nc2[nH]c3cc(-c4c(C)noc4C)c(OC)cc3c12,–
–,196,66.5,–,COc1ccc2c(Nc3nc(C)nc4[nH]c5cc(-c6c(C)noc6C)c(OC)cc5c34)nn(C)c2c1,–
–,–,–,–,Cc1sc2c(c1C)C(c1ccc(Cl)cc1)=N[C@@H](CC(=O)Nc1ccc(O)cc1)c1nnc(C)n1-2 [BIRABRESIB],inhibition in vivo at 50 mg/kg (MDA-MB-231 [9]): 21%; inhibition in vivo at 50 mg/kg (RS4-11): 33%
23,10.5,1.2,23.5,COc1cc2c(cc1-c1c(C)noc1C)[nH]c1nc(C)nc(Nc3cc(C(C)(C)C)nn3C)c12,concentration at 6 h [3]: 458 ng/mL; concentration at 1 h [4]: 923 ng/mL; concentration at 1 h [5]: 305 ng/g; concentration at 6 h [6]: 268 ng/g
11.3,4.9,< 1,17.5,COc1cc2c(cc1-c1c(C)noc1C)[nH]c1nc(C)nc(Nc3c4c(nn3C)CCCC4)c12,concentration at 6 h [3]: 1150 ng/mL; concentration at 1 h [4]: 2980 ng/mL; concentration at 1 h [5]: 466 ng/g; concentration at 6 h [6]: 132 ng/g
–,9.8,1,–,COc1cc2c(cc1-c1c(C)noc1C)[nH]c1nc(C)nc(Nc3nn(CCO)c4ccccc34)c12,–
